# From PMC8251575 (Diabetes, Obesity & Metabolism, 2021)
# Tests used:
# [1] = test system: subjects with type 2 diabetes; test: Safety: treatment-emergent adverse events and hypoglycaemic episodes; type: in vivo, human; conditions: during oral semaglutide treatment
# Procedure, shortened: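 This was a 12-week crossover versus placebo in adults aged 18–75 with type 2 diabetes (HbA1c 6.0%–9.0%, BMI 20–38 kg/m²), with a 5–9-week wash-out between periods. Treatment-emergent AEs and hypoglycaemic episodes were counted from first dose to end of follow-up. Hypoglycaemia was defined as plasma glucose ≤3.9 mmol/L, or >3.9 mmol/L with symptoms. The population was the safety analysis set: all subjects given at least one dose.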
# [2] = Oral semaglutide pharmacokinetics in plasma; type: in vivo, human; conditions: median (min, max)
# Procedure, shortened: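 Adults with type 2 diabetes on diet/exercise and/or metformin took once-daily oral tablets in a crossover trial: 3 mg weeks 0–4, 7 mg weeks 4–8, 14 mg weeks 8–12. Plasma was sampled at weeks 4, 8 and 12 after the last dose of each strength.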
compound,measurement,setting,value
CC[C@H](C)[C@H](NC(=O)[C@H](Cc1ccccc1)NC(=O)[C@H](CCC(=O)O)NC(=O)[C@H](CCCCNC(=O)COCCOCCNC(=O)COCCOCCNC(=O)CC[C@H](NC(=O)CCCCCCCCCCCCCCCCC(=O)O)C(=O)O)NC(=O)[C@H](C)NC(=O)[C@H](C)NC(=O)[C@H](CCC(N)=O)NC(=O)CNC(=O)[C@H](CCC(=O)O)NC(=O)[C@H](CC(C)C)NC(=O)[C@H](Cc1ccc(O)cc1)NC(=O)[C@H](CO)NC(=O)[C@H](CO)NC(=O)[C@@H](NC(=O)[C@H](CC(=O)O)NC(=O)[C@H](CO)NC(=O)[C@@H](NC(=O)[C@H](Cc1ccccc1)NC(=O)[C@@H](NC(=O)CNC(=O)[C@H](CCC(=O)O)NC(=O)C(C)(C)NC(=O)[C@@H](N)Cc1cnc[nH]1)[C@@H](C)O)[C@@H](C)O)C(C)C)C(=O)N[C@@H](C)C(=O)N[C@@H](Cc1c[nH]c2ccccc12)C(=O)N[C@@H](CC(C)C)C(=O)N[C@H](C(=O)N[C@@H](CCCNC(=N)N)C(=O)NCC(=O)N[C@@H](CCCNC(=N)N)C(=O)NCC(=O)O)C(C)C [Oral semaglutide],"Deaths, n (subjects)",[1]; N = 15,no deaths
same,"Any AE, % of subjects",[1]; safety analysis set N = 15,93.3%
same,Semaglutide tmax,"[2]; 3 mg once daily, week 4, n = 15",1 h
same,Semaglutide tmax,"[2]; 7 mg once daily, week 8, n = 13",1 h
same,Semaglutide tmax,"[2]; 14 mg once daily, week 12, n = 13",1 h
